In BindingDB's records for doi:10.1021/jm990396t (Glaxo Wellcome Research and Development, 2000):

Molecular target: Kynurenine 3-monooxygenase (Rattus norvegicus, UniProt O88867)
Assay: Inhibition of Kynurenine-3-hydroxylase enzyme isolated from the rat liver
Summary of the method: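 Enzyme source: P2 mitochondrial pellet from rat liver, resuspended in 0.32 M sucrose. Activity measured as ³HOH release from 3-[³H]-L-kynurenine at its K_m concentration, 37 °C, under conditions linear with time and enzyme protein. Five inhibitor concentrations tested. IC50 taken as the mean of at least 2 experiments run in duplicate, with variation <20%.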

Kynurenine 3-monooxygenase, sequence (O88867 whole entry): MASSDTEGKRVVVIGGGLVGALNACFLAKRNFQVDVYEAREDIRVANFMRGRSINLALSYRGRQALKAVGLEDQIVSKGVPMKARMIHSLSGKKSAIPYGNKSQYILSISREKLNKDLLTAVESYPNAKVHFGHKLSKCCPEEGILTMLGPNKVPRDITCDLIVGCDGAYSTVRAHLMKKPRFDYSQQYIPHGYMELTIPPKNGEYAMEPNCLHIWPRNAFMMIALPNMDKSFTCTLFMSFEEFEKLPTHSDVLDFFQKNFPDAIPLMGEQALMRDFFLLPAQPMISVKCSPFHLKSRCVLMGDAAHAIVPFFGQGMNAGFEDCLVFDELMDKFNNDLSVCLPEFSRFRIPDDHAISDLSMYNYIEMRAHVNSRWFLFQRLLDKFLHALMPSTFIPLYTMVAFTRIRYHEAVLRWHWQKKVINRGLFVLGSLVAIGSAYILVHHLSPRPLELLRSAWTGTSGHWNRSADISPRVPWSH

IC50 [nM]	Compound
1900	COC(=O)C(=O)CC(=O)c1ccc(Cl)c(Cl)c1 [4-(3,4-Dichloro-phenyl)-2-hydroxy-4-oxo-but-2-enoic acid methyl ester]
1900	COC(=O)C(=O)CC(=O)c1cccc(Cl)c1 [4-(3-Chloro-phenyl)-2-hydroxy-4-oxo-but-2-enoic acid methyl ester]
1900	COC(=O)C(=O)CC(=O)c1ccc(Br)cc1 [4-(4-Bromo-phenyl)-2-hydroxy-4-oxo-but-2-enoic acid methyl ester]
1700	O=C(O)C(=O)CC(=O)c1cccc(Br)c1 [(Z)-4-(3-Bromo-phenyl)-2-hydroxy-4-oxo-but-2-enoic acid]
